Target: T1, Calpain-2 catalytic subunit (Homo sapiens, UniProt P17655)
T1 sequence (P17655 whole entry): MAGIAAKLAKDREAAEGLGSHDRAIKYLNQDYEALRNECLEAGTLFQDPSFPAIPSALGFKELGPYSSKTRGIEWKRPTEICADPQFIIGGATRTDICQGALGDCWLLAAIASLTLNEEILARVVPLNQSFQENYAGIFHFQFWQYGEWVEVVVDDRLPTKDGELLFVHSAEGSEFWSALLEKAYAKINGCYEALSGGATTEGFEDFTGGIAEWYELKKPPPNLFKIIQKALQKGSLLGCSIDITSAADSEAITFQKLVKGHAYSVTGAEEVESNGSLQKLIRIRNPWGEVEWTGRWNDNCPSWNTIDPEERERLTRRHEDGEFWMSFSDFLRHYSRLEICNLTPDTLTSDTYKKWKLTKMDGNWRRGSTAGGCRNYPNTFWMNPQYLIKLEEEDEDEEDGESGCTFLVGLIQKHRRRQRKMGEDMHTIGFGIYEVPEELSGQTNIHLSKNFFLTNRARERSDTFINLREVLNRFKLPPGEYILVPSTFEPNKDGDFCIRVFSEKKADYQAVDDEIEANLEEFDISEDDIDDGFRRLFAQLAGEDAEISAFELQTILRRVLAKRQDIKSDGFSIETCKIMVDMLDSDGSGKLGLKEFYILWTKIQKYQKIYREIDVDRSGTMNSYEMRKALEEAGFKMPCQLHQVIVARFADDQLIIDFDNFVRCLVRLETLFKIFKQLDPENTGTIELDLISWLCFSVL
Assay: Compound was evaluated for the inhibition of Cysteine protease Calpain 2
Outline: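 Calpain assay in 25 mM Tris, pH 8.0, with 10 mM CaCl₂ and 5% DMSO. Suc-Leu-AMC hydrolysis was read as initial velocity (t = 30-60 s) after a 30 s delay, at room temperature. Five or more inhibitor concentrations (not above 2 × K_obs) were used at two fixed substrate levels. Ki came from Dixon plots (1/v vs I) averaged over triplicates.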

SMILES	Ki [nM]
CCC(NC(=O)C(CC(C)C)NC(=O)OCc1ccccc1)C(=O)C(=O)NCc1nccc2ccccc12 (stereo unspecified) [{1-[1-(Isoquinolin-1-ylmethyl)-aminooxalyl]-propylcarbamoyl}-3-methyl-butyl)-carbamic acid benzyl ester]	150
CCNC(=O)C(=O)C(CC)NC(=O)C(CC(C)C)NC(=O)c1ccco1 (stereo unspecified) [Furan-2-carboxylic acid [1-(1-ethylaminooxalyl-propylcarbamoyl)-3-methyl-butyl]-amide]	580
CCC(NC(=O)C(CC(C)C)NC(=O)OCc1ccccc1)C(=O)C(=O)NCC(O)c1ccc(OCc2ccccc2)cc1 (stereo unspecified) [(1-{1-[2-(4-Benzyloxy-phenyl)-2-hydroxy-ethylaminooxalyl]-propylcarbamoyl}-3-methyl-butyl)-carbamic acid benzyl ester]	120
CC(C)CC(NC(=O)C(c1ccccc1)c1ccccc1)C(=O)NC(Cc1ccccc1)C(=O)C(=O)NCC(O)c1ccccc1 (stereo unspecified) [2-Diphenylacetylamino-4-methyl-pentanoic acid [1-benzyl-2-(2-hydroxy-2-phenyl-ethylcarbamoyl)-2-oxo-ethyl]-amide]	730
CCNC(=O)C(=O)C(CC)NC(=O)C(CC(C)C)NC(=O)c1cccnc1 (stereo unspecified) [N-[1-(1-Ethylaminooxalyl-propylcarbamoyl)-3-methyl-butyl]-nicotinamide]	830
CC(C)CC(NC(=O)OCc1ccccc1)C(=O)NC(Cc1ccccc1)C(=O)C(=O)NCC(O)c1cccc(Oc2ccccc2)c1 (stereo unspecified) [(1-{1-Benzyl-2-[2-hydroxy-2-(3-phenoxy-phenyl)-ethylcarbamoyl]-2-oxo-ethylcarbamoyl}-3-methyl-butyl)-carbamic acid benzyl ester]	340
CNC(=O)C(=O)C(Cc1ccccc1)NC(=O)C(CC(C)C)NC(=O)OCc1ccccc1 (stereo unspecified) [[1-(1-Benzyl-2-methylcarbamoyl-2-oxo-ethylcarbamoyl)-3-methyl-butyl]-carbamic acid benzyl ester]	150
CCNC(=O)C(=O)C(CC)NC(=O)C(CC(C)C)NC(=O)N1CCOCC1 (stereo unspecified) [Morpholine-4-carboxylic acid [1-(1-ethylaminooxalyl-propylcarbamoyl)-3-methyl-butyl]-amide]	9900
CC(C)CC(NC(=O)OCc1ccccc1)C(=O)NC(Cc1ccccc1)C(=O)C(=O)NCCCN1CCOCC1 (stereo unspecified) [{1-[1-Benzyl-2-(3-morpholin-4-yl-propylcarbamoyl)-2-oxo-ethylcarbamoyl]-3-methyl-butyl}-carbamic acid benzyl ester]	330
CCC(NC(=O)C(CC(C)C)NC(=O)OCc1ccccc1)C(=O)C(=O)NCC(O)c1cccc(C(F)(F)F)c1 (stereo unspecified) [(1-{1-[2-Hydroxy-2-(3-trifluoromethyl-phenyl)-ethylaminooxalyl]-propylcarbamoyl}-3-methyl-butyl)-carbamic acid benzyl ester]	180
CCC(NC(=O)C(CC(C)C)NC(=O)OCc1ccccc1)C(=O)C(=O)NCCc1ccccn1 (stereo unspecified) [{3-Methyl-1-[1-(2-pyridin-2-yl-ethylaminooxalyl)-propylcarbamoyl]-butyl}-carbamic acid benzyl ester]	470
CC(C)CC(NC(=O)OCc1ccccc1)C(=O)NC(Cc1ccccc1)C(=O)C(=O)NCC(O)c1cccc(Oc2cccc(C(F)(F)F)c2)c1 (stereo unspecified) [[1-(1-Benzyl-2-{2-hydroxy-2-[3-(3-trifluoromethyl-phenoxy)-phenyl]-ethylcarbamoyl}-2-oxo-ethylcarbamoyl)-3-methyl-butyl]-carbamic acid benzyl ester]	450
CCC(NC(=O)C(CC(C)C)NC(=O)C(c1ccccc1)c1ccccc1)C(=O)C(=O)NCCCN1CCOCC1 (stereo unspecified) [3-(2-Diphenylacetylamino-4-methyl-pentanoylamino)-2-oxo-pentanoic acid (3-morpholin-4-yl-propyl)-amide]	110
CCC(NC(=O)C(CC(C)C)NC(=O)OCc1ccccc1)C(=O)C(=O)NCC(O)c1c(F)c(F)c(F)c(F)c1F (stereo unspecified) [{1-[1-(2-Hydroxy-2-pentafluorophenyl-ethylaminooxalyl)-propylcarbamoyl]-3-methyl-butyl}-carbamic acid benzyl ester]	200
CC(C)CC(NC(=O)OCc1ccccc1)C(=O)NC(Cc1ccccc1)C(=O)C(=O)NCc1ccccn1 (stereo unspecified) [(1-{1-Benzyl-2-oxo-2-[(pyridin-2-ylmethyl)-carbamoyl]-ethylcarbamoyl}-3-methyl-butyl)-carbamic acid benzyl ester]	270
CC(C)CC(NC(=O)C(c1ccccc1)c1ccccc1)C(=O)NC(Cc1ccccc1)C(=O)C(=O)NCc1ccccn1 (stereo unspecified) [2-Diphenylacetylamino-4-methyl-pentanoic acid {1-benzyl-2-oxo-2-[(pyridin-2-ylmethyl)-carbamoyl]-ethyl}-amide]	360
CCNC(=O)C(=O)C(CC)NC(=O)C(CC(C)C)NC(=O)c1ccc2ccccc2n1 (stereo unspecified) [Quinoline-2-carboxylic acid [1-(1-ethylaminooxalyl-propylcarbamoyl)-3-methyl-butyl]-amide]	300
CC(C)CC(NC(=O)OCc1ccccc1)C(=O)NC(Cc1ccccc1)C(=O)C(=O)NCC(O)c1ccc(Oc2ccccc2)cc1 (stereo unspecified) [(1-{1-Benzyl-2-[2-hydroxy-2-(4-phenoxy-phenyl)-ethylcarbamoyl]-2-oxo-ethylcarbamoyl}-3-methyl-butyl)-carbamic acid benzyl ester]	170
CCC(NC(=O)C(CC(C)C)NC(=O)OCc1ccccc1)C(=O)C(=O)NCC(O)c1ccc2ccccc2c1 (stereo unspecified) [{1-[1-(2-Hydroxy-2-naphthalen-2-yl-ethylaminooxalyl)-propylcarbamoyl]-3-methyl-butyl}-carbamic acid benzyl ester]	110
CCC(NC(=O)C(CC(C)C)NC(=O)OCc1ccccc1)C(=O)C(=O)NCC(OC)OC (stereo unspecified) [{1-[1-(2,2-Dimethoxy-ethylaminooxalyl)-propylcarbamoyl]-3-methyl-butyl}-carbamic acid benzyl ester]	100
CCNC(=O)C(=O)C(CC)NC(=O)C(CC(C)C)NC(=O)CCc1ccccc1 (stereo unspecified) [3-[4-Methyl-2-(3-phenyl-propionylamino)-pentanoylamino]-2-oxo-pentanoic acid ethylamide]	130

Further compounds by falling Ki, results first:

Ki [nM]	SMILES
100	CCCC(NC(=O)C(CC(C)C)NC(=O)OCc1ccccc1)C(=O)C(=O)NCCCN1CCOCC1 (stereo unspecified) [{3-Methyl-1-[1-(3-morpholin-4-yl-propylaminooxalyl)-butylcarbamoyl]-butyl}-carbamic acid benzyl ester]
100	CCC(NC(=O)C(CC(C)C)NC(=O)OCc1ccccc1)C(=O)C(=O)NCC(O)c1ccc(OCc2ccccc2)c(OCc2ccccc2)c1 (stereo unspecified) [(1-{1-[2-(3,4-Bis-benzyloxy-phenyl)-2-hydroxy-ethylaminooxalyl]-propylcarbamoyl}-3-methyl-butyl)-carbamic acid benzyl ester]
90	CCC(NC(=O)C(CC(C)C)NC(=O)C(c1ccccc1)c1ccccc1)C(=O)C(=O)NCc1ccccn1 (stereo unspecified) [3-(2-Diphenylacetylamino-4-methyl-pentanoylamino)-2-oxo-pentanoic acid (pyridin-2-ylmethyl)-amide]
86	CCC(NC(=O)C(CC(C)C)NC(=O)OCc1ccccc1)C(=O)C(=O)NCCc1cccc(OC)c1 (stereo unspecified) [(1-{1-[2-(3-Methoxy-phenyl)-ethylaminooxalyl]-propylcarbamoyl}-3-methyl-butyl)-carbamic acid benzyl ester]
78	CCC(NC(=O)C(CC(C)C)NC(=O)OCc1ccccc1)C(=O)C(=O)NCCO (stereo unspecified) [{1-[1-(2-Hydroxy-ethylaminooxalyl)-propylcarbamoyl]-3-methyl-butyl}-carbamic acid benzyl ester]
69	CCC(NC(=O)C(CC(C)C)NC(=O)OCc1ccccc1)C(=O)C(=O)NCC1(C)CC(O)CC(C)(C)C1 (stereo unspecified) [{1-[1-(5-Hydroxy-1,3,3-trimethyl-cyclohexylmethyl)-aminooxalyl]-propylcarbamoyl}-3-methyl-butyl)-carbamic acid benzyl ester]
68	CCC(NC(=O)C(CC(C)C)NC(=O)OCc1ccccc1)C(=O)C(=O)NCCCn1ccnc1 (stereo unspecified) [{1-[1-(3-Imidazol-1-yl-propylaminooxalyl)-propylcarbamoyl]-3-methyl-butyl}-carbamic acid benzyl ester]
50	CCC(NC(=O)C(CC(C)C)NC(=O)OCc1ccccc1)C(=O)C(=O)NCCc1c[nH]c2ccccc12 (stereo unspecified) [(1-{1-[2-(1H-Indol-3-yl)-ethylaminooxalyl]-propylcarbamoyl}-3-methyl-butyl)-carbamic acid benzyl ester]
33	CCC(NC(=O)C(CC(C)C)NC(=O)OCc1ccccc1)C(=O)C(=O)NCc1ccco1 (stereo unspecified) [{1-[1-(Furan-2-ylmethyl)-aminooxalyl]-propylcarbamoyl}-3-methyl-butyl)-carbamic acid benzyl ester]
17	CCC(NC(=O)C(CC(C)C)NC(=O)OCc1ccccc1)C(=O)C(=O)NCc1ccccn1 (stereo unspecified) [{3-Methyl-1-[1-(pyridin-2-ylmethyl)-aminooxalyl]-propylcarbamoyl}-butyl)-carbamic acid benzyl ester]

Source: BindingDB's records for doi:10.1021/jm950541c (Georgia Institute of Technology, 1996)
